ARFGAP1 inhibitor: inhibits rat ARF GTPase activating protein 1; Q62848; Arfgap1-stimulated ARF1 GTP hydrolysis, GDP FP detection; inhibition, % at 16.5 µM; actives 0.26% (n = 360,000);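 active = inhibition above a per-plate limit, mean inhibition of low control wells plus 3 SD, cut at about 25% in these data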;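 also: 0% = DMSO wells with enzyme and 100% = wells lacking Arfgap1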
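Material: rat Arfgap1 catalytic domain, aa 1-136; also added: human ARF1(Δ1-17)-GTP substrate; compound dosing: one concentration, 16.5 µM, DMSO 1.26%; incubation: GTP hydrolysis reaction 2 h at 25 °C; measured by: Tracer-displacement fluorescence polarization with EDTA stop, 620/688 nm; evaluation: % inhibition from polarization; repeats: one replicate per compound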
ASAP1 GAP inh: ASAP1 ArfGAP inhibition | ASAP1-stimulated ARF1 GTP hydrolysis, GDP FP detection | AID 624377 | actives 0.19% (n = 360,000) | Q9ULH1 | inhibition, % at 16.5 µM; in the data active = inhibition above about 25%;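 also: 0% = vehicle with enzyme and substrate and 100% = no enzyme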
Target sequence (Q9ULH1 325-724 limits assumed): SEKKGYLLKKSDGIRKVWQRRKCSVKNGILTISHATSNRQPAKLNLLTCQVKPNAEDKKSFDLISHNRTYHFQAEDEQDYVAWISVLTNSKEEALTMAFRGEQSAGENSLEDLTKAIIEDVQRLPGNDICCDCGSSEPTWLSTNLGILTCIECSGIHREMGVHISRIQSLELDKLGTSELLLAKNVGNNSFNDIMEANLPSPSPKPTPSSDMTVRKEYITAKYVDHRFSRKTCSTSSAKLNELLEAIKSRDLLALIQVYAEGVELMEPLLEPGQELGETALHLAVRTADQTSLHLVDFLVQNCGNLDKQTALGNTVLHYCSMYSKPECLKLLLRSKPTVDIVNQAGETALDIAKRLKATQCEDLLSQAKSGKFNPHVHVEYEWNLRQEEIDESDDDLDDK
PAFAH2 FP inh: PAFAH2 (human) inhibition; Q99487; recombinant PAFAH2, FP-rhodamine activity probe, fluorescence polarization; inhibition, % at 3.39 µM; actives 0.99% (n = 340,000); AID 492956;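 active = inhibition above the mean over all tested compounds plus 3 SD, cut at about 30% in these data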;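 also: inhibitors block probe labeling of enzyme so polarization drops; 0% = enzyme with DMSO and 100% = wells lacking PAFAH2 protein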
pPAFAH FP inh: inhibitors of human plasma PAF acetylhydrolase (pPAFAH). actives 1.5% (n = 330,000). recombinant pPAFAH, FP-rhodamine probe fluorescence polarization. AID 463082. inhibition, % at 3.39 µM. Q13093;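 active = inhibition above the mean inhibition across the screen plus 3 SD, cut at about 25% in these data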;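 also: inhibitors block binding of the rhodamine activity-based probe so polarization drops; 0% = enzyme with DMSO and 100% = wells lacking pPAFAH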
PAFAH1B3 inh: inhibitors of human PAFAH1B3; Q15102; recombinant PAFAH1B3, FP-rhodamine probe, fluorescence polarization; inhibition, % at 3.39 µM; actives 0.28% (n = 340,000);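 active = inhibition above the screen-wide average of all tested compounds plus 3 SD, cut at about 25% in these data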;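 also: 0% = enzyme with DMSO only and 100% = wells lacking PAFAH1B3 protein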
PAFAH1B2 FP inh: PAFAH1B2 (human) inhibition | recombinant PAFAH1B2, FP-rhodamine activity probe, fluorescence polarization | P68402 | actives 1.2% (n = 340,000) | inhibition, % at 3.39 µM;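 active = inhibition above the mean of all tested compounds plus 3 SD, cut at about 24% in these data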;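 also: 0% = enzyme with DMSO and 100% = wells lacking PAFAH1B2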
Target sequence (P68402 whole entry, looked up): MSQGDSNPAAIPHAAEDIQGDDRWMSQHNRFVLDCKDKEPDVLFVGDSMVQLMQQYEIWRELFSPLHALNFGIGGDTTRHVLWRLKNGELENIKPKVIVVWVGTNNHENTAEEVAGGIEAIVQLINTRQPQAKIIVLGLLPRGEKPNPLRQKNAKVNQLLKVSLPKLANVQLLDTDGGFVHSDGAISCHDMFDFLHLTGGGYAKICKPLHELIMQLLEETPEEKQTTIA
* marks the source's active call; other numbers are inactive results; . = no result given; ! = not active in a repeat. Hits are enriched below; roughly 2.7% of the tested compounds scored in any of these assays.

SMILES	ARFGAP1 inhibitor	ASAP1 GAP inh	PAFAH2 FP inh	pPAFAH FP inh	PAFAH1B3 inh	PAFAH1B2 FP inh
COC(=O)[C@]12CCCCC=C1N(Cc1ccco1)C(=O)[C@H](CC(=O)NCc1ccccc1)C2	10	1	.	.	.	.
C=CCN1C(=O)c2n[nH]c(COC)c2C1c1ccc(F)cc1 (stereo not drawn)	10	3	.	.	.	.
Cc1ccccc1C(=O)N[C@H](C(=O)N1CCC[C@H]1C(=O)NC1CCCC1)c1ccccc1	-6	-3	.	.	.	.
CC(C)C1=CC2C3C(=O)N(c4ccccc4)C(=O)C3C1C(=O)C2(C)O (stereo not drawn)	-12	-12	.	.	.	.
O=C(O/N=C/c1ccc(Cl)cc1)C1CCCCC1	7	12	77*	5	12	94*
COCCN(C(=O)CC(C)(C)C)c1nnc(-c2cccnc2)s1	0	3	2	-1	2	1
Cc1noc(C)c1NC(=O)N(C)C[C@H]1OCc2cn(nn2)CCCC(=O)N([C@H](C)CO)C[C@@H]1C	0	0	.	.	.	.
O=C1CSC(c2ccc([N+](=O)[O-])cc2)N1C1CCCCC1 (stereo not drawn)	-21	18	4	-1	1	27*
CN(C)CCO[C@@H](c1ccc(Cl)cc1)c1ccccn1	-8	-18	-2	27*	5	-1
CC(C(=O)Nc1nccs1)c1ccc([N+](=O)[O-])cc1 (stereo not drawn)	0	-3	1	1	4	9
CCN(CC(=O)NCc1cccs1)S(=O)(=O)c1ccc([N+](=O)[O-])cc1	-4	8	-3	8	5	4
COc1ccc(NC(=O)N(C)C[C@@H]2OCCCC[C@@H](C)Oc3ccc(NS(C)(=O)=O)cc3C(=O)N([C@H](C)CO)C[C@@H]2C)cc1	-3	2	.	.	.	.
O=C(CSc1ccc(Cl)cc1)NCc1ccncc1	-3	-2	-6	5	4	29*
Cc1ccc(NS(=O)(=O)c2cc(C(=O)OCC(=O)NCC3CCCO3)ccc2C)cc1 (stereo not drawn)	9	1	12	34*	1	4
CCN1/C(=C/C=C/C=C/C=C/c2sc3ccccc3[n+]2CC)Sc2ccccc21	32*	-2	-25	2	-29	-15
O=C(O)Cc1sc(N/N=C\c2ccncc2)nc1-c1ccccc1	-5	7	4	25*	1	-1
Cc1cc(SCC(=O)N/N=C/c2ccc(O)c(O)c2)nc2ccccc12	0	12	32*	27*	15	-2
O=C(C(=O)N1CCN(S(=O)(=O)c2ccc(Cl)cc2)CC1)c1cccc(C(F)(F)F)c1	1	4	.	.	.	.
CCn1c(CNC(=O)COc2ccc(C(C)C)cc2)nnc1SCC(=O)Nc1ccccc1C(C)C	9	-12	2	30*	6	3
O=C(Cc1cc(=O)[nH][nH]1)N/N=C/C(Cl)=C/c1ccccc1	-9	-11	-3	26*!	0	8
O=C(COC(=O)c1cccc(S(=O)(=O)N2CCN(c3ccccc3)CC2)c1)NCc1ccco1	16	-1	15	26*	9	5
Cc1cccc(/N=C/c2nc(-c3ccccc3Br)oc2O)n1	6	1	66*	32*	3	4
COc1ccc(NC(=S)N2CCC(c3nc4ccc(Cl)cc4[nH]3)CC2)c(OC)c1	3	12	-6	31*	7	-3
NC(=NCCc1ccc(Cl)cc1)NS(=O)(=O)c1ccccc1	-13	-5	6	1	6	54*
Cc1nn(-c2ccccc2)c(=O)c2ccccc12	4	-7	13	-2	9	2
SMILES	ARFGAP1 inhibitor	ASAP1 GAP inh	PAFAH2 FP inh	pPAFAH FP inh	PAFAH1B3 inh	PAFAH1B2 FP inh
Cn1cccc1CC(=O)N/N=C/C=C/c1ccco1	2	-3	16	27*	6	-4
Cc1ccc(/C=C/C2=Cc3c(sc(NC(=O)CSc4n[nH]c(N)n4)c3C#N)C(C)(C)C2)o1	.	.	.	58*	.	.
CNC(C)C(=O)NC(C(=O)NC(C)C(=O)Nc1cccc2ccccc12)C(C)C (stereo not drawn)	9	7	.	.	.	.
N/C(Cc1cccs1)=N\OC(=O)COc1ccc(Br)cc1Cl	9	4	5	5	1	10
CC(=O)Oc1c(I)cc(I)cc1C(=O)Nc1ccc(Cl)cc1	9	5	3	25*	10	25*
Cc1ccc(S(=O)(=O)Oc2cccc(/C=N/n3cnnc3)c2)cc1	-4	-6	-9	4	11	24*
Brc1cc2c(cc1/C=N/Nc1nc3ccccc3s1)OCO2	-7	-10	3	-3	9	6
COc1cc2sc3cc(NCC[C@@H]4CCCN4C)ccc3c(=O)c2cc1OC	27*	20	-5	6	-2	-3
N#C/C(=C/c1ccco1)C(N)=S	3	3	34*	33*	17	14
O=C(CC(=O)c1cccs1)c1ccncc1	-7	-3	6	.	12	5
Cc1ccccc1-n1c(-c2ccncc2)n[nH]c1=S	-2	4	-6	-3	-1	0
CC(=O)N1CCN(c2ccc(OC[C@H]3CO[C@](Cn4ccnc4)(c4ccc(Cl)cc4Cl)O3)cc2)CC1	-2	-15	4	26*	10	-1
CC(=O)c1cccc(-c2csc(N3CCC(C(N)=O)CC3)n2)c1	-1	-7	9	-5	1	3
CS(=O)(=O)Nc1ccccc1-c1cccc2nccn12	0	-5	.	.	.	.
CCOC(=O)C1=CCC(c2ccccc2)N(S(C)(=O)=O)C1 (stereo not drawn)	5	0	.	.	.	.
O=C(O)CC1c2ccccc2CCN1S(=O)(=O)c1ccc(F)cc1 (stereo not drawn)	-11	-16	-6	4	1	31*
O=C(NCc1ccccc1)[C@@H]1CCCN1C(=O)[C@H]1CCCN1C(=O)N1CCCCC1	9	6	.	.	.	.
CC(NC(=O)c1ccccc1Br)C1CC2CCC1C2 (stereo not drawn)	3	5	.	3	.	.
O=C(OCc1nc2ccccc2s1)c1ccc(Br)s1	4	-12	17	11	3	1
C=CCOc1c(Br)cc(/C=N/Nc2ccc(C(=O)O)cc2)cc1OCC	-2	-4	16	30*	6	3
COC(=O)[C@]12C[C@H](CC(=O)N3CCSCC3)C(=O)N(Cc3ccc4c(c3)OCO4)C1=C[C@H](COCc1ccccc1)O[C@@H]2C	11	-6	.	.	.	.
O=C(COC(=O)COc1ccc(Br)cc1)NCCC1=CCCCC1	2	0	-1	11	-5	30*

From PubChem
